In ChEMBL document CHEMBL3414433, “Discovery and profiling of a selective and efficacious Syk inhibitor” (J Med Chem, 2015):
pIC50, pKd: −log10 of the molar value. Calls of active or inactive are those of the source. The calls are words filed in the database; no cut-off is given here.

Columns and labels:
[1] = Drug uptake in blood of Lewis rat collagen-induced arthritis model at 10 mg/kg, po qd administered on day 15 post immunization measured at 4 hrs on day 18; assay type: ADME, organism-based; parameters: dose 10 mg/kg, route oral; conditions: read-out: Drug uptake
Procedure, shortened: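 Collagen-arthritic Lewis rats given 3, 10 or 30 mg/kg p.o. once daily from day 15; blood levels measured on day 18 (third day of treatment) at 4, 8 and 24 h after dosing.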

Canis familiaris [2] = species: Canis familiaris; assay: Hepatotoxicity in dog assessed as single necrosis of hepatocytes measured for 4 weeks by GLP study; assay type: toxicity, organism-based, Canis lupus familiaris, Hepatocyte; conditions: 672 h
[3] = target: Serine/threonine-protein kinase PAK 5 (Homo sapiens, UniProt Q9P286); assay: Competitive binding affinity to human PAK7
Canis familiaris [4] = species: Canis familiaris; assay: Hepatotoxicity in dog assessed as portal inflammation measured for 4 weeks by GLP study; assay type: toxicity, organism-based, Canis lupus familiaris; conditions: in vivo, 672 h
Rattus norvegicus [5] = assay: Dose normalized AUC in Sprague-Dawley rat at 3 mg/kg, po administered as cassette dosing; assay type: ADME, organism-based; parameters: dose 3 mg/kg, route oral; conditions: in vivo
Procedure, shortened: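 Rat PK: i.v. 1 mg/kg in NMP/PEG200 (3:7); p.o. 3 mg/kg in CMC/water/Tween (0.5:99:0.5). Exposure values dose normalized.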

[6] = Cytotoxicity against C57BL/6 mouse bone marrow cells assessed as growth inhibition preincubated for 4 days followed by [3H]-thymidine addition measured after 5 hrs by betaplate counting analysis; assay type: cell-based, Bone marrow cell; conditions: Mus musculus, C57BL/6, Bone marrow cell
Canis familiaris [7] = assay: Dose normalized Cmax in Beagle dog at 0.1 mg/kg, iv and 0.3 mg/kg, po; assay type: ADME, organism-based, Canis lupus familiaris; conditions: in vivo
Procedure, shortened: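 One-in-one dosing in Beagle dogs: i.v. 0.1 mg/kg in NMP/PEG200 (3:7); p.o. 0.3 mg/kg in MC/water (0.5:99.5). Exposure values dose normalized.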

[8] = target: T1, Tyrosine-protein kinase ZAP-70 (Homo sapiens, UniProt P43403); assay: Inhibition of ZAP70 in anti-CD3 stimulated human Jurkat T cells assessed as SLP76 phosphorylation at Y128 preincubated for 30 mins followed by anti-CD3 stimulation measured after 2 mins by FACS analysis; assay type: cell-based
T1 sequence (P43403 whole entry): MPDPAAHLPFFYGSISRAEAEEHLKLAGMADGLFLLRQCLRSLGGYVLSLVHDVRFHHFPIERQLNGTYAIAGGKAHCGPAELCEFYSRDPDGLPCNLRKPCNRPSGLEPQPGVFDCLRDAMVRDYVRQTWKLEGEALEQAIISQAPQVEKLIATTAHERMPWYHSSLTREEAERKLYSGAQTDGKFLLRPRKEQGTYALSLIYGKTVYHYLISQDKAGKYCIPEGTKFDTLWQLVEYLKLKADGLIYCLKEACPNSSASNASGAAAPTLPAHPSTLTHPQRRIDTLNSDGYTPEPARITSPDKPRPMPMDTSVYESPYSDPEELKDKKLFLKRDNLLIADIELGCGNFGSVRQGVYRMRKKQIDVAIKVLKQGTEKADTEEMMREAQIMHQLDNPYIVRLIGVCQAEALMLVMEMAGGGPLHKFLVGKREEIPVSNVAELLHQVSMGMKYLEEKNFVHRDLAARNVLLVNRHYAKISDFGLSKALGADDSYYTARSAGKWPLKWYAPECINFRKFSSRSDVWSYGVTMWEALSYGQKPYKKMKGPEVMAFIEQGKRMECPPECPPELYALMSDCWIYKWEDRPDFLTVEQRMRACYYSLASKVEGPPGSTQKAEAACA
Procedure, shortened: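 Jurkat T cells washed in RPMI/0.1% FCS, preincubated with compound 30 min at 37 °C, stimulated with anti-TCR OKT3 (30 μg/mL final) 2 min at 37 °C, fixed in 2% PFA, permeabilized in 90% methanol, stained anti-SLP76 pY128 80 min at RT; flow cytometry. IC50 from factor F = MFI × percent positive cells.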

Rattus norvegicus [9] = assay: In vivo inhibition of Syk in Lewis rat assessed as reduction in FcgR-induced SLP76 phosphorylation in peripheral blood monocytes at 22 mg/kg, po measured after 4 hrs relative to vehicle-treated control; assay type: functional
Procedure, shortened: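 Single oral dose of 22 mg/kg to Lewis rats; blood sampled at 2, 4 and 24 h after dosing for compound level and ex vivo FcγR-induced phospho-SLP76 in peripheral blood monocytes.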

[10] = target: T2, Tyrosine-protein kinase Mer (Homo sapiens, UniProt Q12866); assay: Competitive binding affinity to human MERTK
T2 sequence (Q12866 whole entry): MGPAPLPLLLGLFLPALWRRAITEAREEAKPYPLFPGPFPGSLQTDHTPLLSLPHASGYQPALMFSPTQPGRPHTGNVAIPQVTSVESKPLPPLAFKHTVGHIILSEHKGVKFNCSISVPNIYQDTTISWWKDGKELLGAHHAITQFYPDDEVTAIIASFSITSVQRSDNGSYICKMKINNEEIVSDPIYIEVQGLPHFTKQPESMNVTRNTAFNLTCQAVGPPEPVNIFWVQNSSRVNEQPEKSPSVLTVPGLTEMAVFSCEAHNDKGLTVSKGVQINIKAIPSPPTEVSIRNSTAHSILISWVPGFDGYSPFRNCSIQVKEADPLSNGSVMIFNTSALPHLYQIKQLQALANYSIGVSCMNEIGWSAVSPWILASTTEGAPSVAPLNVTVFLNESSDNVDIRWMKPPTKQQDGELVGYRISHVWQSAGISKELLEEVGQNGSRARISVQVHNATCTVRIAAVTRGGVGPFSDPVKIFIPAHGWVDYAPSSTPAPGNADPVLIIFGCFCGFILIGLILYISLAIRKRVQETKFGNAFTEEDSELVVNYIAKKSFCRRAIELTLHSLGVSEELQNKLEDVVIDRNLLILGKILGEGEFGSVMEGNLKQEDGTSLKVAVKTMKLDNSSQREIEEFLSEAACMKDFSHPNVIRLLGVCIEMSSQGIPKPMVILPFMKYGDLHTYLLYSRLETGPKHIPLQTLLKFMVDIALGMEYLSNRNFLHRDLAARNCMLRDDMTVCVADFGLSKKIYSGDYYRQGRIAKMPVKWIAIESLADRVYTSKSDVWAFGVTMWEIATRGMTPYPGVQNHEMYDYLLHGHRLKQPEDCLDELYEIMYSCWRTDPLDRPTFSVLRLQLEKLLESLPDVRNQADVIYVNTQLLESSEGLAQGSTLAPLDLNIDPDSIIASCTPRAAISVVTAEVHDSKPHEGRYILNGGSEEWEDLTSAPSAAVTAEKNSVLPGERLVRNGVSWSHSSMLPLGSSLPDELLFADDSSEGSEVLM

[11] = target: Tyrosine-protein kinase SYK (Homo sapiens, UniProt P43405); assay: Inhibition of Syk in anti-CD32 stimulated CD14+ human monocytes assessed as phospho-SLP76 level preincubated for 30 mins followed by anti-CD32 stimulation measured after 5 mins by flow cytometric analysis
Rattus norvegicus [12] = assay: Antiarthritic activity in Lewis rat collagen-induced arthritis model assessed as reduction of proteoglycan loss in hind paw at 3 to 30 mg/kg, po qd administered on day 15 post immunization measured after day 28 by Giemsa/safranin O staining-based assay; assay type: functional, organism-based
Procedure, shortened: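 Female Lewis rats (140−160 g), arthritis induced by porcine collagen immunization (day 0) and boost (day 7); rats with swollen joints randomized, dosed orally once daily from day 15 to day 28. Hind paws taken on day 28, fixed in 10% buffered formalin for 48 h, decalcified over 16 days, paraffin-embedded; 3 μm sections stained with Giemsa and safranin O and scored.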

Chain of Serine/threonine-protein kinase PAK 5 (Q9P286 whole entry): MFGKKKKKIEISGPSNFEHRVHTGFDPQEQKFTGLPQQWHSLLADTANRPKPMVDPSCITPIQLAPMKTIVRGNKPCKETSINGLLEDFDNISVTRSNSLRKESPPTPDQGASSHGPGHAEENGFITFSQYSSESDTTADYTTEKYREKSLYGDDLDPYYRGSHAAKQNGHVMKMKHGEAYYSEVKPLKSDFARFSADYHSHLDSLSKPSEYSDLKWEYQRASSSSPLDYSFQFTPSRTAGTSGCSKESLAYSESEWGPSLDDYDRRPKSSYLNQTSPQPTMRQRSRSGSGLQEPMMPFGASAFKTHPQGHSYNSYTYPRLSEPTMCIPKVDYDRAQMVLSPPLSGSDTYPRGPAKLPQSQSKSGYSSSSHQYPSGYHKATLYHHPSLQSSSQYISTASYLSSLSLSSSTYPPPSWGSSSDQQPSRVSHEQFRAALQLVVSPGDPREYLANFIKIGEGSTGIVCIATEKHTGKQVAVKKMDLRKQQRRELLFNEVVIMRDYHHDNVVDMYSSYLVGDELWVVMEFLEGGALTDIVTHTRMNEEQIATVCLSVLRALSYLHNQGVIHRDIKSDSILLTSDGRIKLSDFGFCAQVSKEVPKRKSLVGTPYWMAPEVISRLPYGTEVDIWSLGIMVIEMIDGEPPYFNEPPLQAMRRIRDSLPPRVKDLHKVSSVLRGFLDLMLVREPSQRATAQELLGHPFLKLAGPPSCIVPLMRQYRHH

What does the source list for NC(=O)c1nnc(N[C@@H]2CCCC[C@@H]2N)nc1Nc1cccc2cc[nH]c12?
concentration at 4 h [1]: 866 nM; Activity (Canis familiaris [2]): Toxic; pKd [3]: 7.92; Activity (Canis familiaris [4]): Toxic; AUC/dose (Rattus norvegicus [5]): 877 nM·h; pIC50 [6]: 5.04; Cmax/dose (Canis familiaris [7]): 139 nM; pIC50 [8]: 5.60; inhibition in vivo at 22 mg/kg (Rattus norvegicus [9]): 85%; pKd [10]: 6.82; pIC50 [11]: 6.44; Activity (Rattus norvegicus [12]): Active
